Results: ChEMBL document CHEMBL4373631, “Design, synthesis and evaluation of PD176252 analogues for ameliorating cisplatin-induced nephrotoxicity” (Medchemcomm, 2019)
Active and inactive are the calls of the source. No cut-off for these calls is given here.

What was measured:
[1] = biological target: Transcription factor p65 (Homo sapiens) (UniProt Q04206); assay: Inhibition of cisplatin-induced NF-kappaB p65 phosphorylation in human HK2 cells at 4 uM by Western blot analysis; assay type: cell-based
Sequence of Transcription factor p65 (Homo sapiens) (Q04206 whole entry): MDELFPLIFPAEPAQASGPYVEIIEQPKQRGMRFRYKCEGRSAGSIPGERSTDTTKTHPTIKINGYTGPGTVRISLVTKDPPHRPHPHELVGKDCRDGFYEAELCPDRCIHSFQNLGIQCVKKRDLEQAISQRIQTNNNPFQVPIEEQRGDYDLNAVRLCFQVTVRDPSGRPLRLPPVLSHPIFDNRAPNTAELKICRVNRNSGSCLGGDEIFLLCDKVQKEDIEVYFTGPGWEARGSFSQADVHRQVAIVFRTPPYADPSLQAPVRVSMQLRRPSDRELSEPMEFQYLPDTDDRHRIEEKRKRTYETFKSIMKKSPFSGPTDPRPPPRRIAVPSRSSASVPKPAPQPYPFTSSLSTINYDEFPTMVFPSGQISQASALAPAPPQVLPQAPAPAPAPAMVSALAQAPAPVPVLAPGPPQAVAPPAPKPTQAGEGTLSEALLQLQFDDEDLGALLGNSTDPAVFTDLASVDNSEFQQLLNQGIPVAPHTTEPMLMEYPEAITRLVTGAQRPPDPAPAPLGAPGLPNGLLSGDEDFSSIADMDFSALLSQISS
Summary of the method: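 HK2 cells starved overnight in DMEM/F12 with 0.5% FBS, pretreated 6 h with compound, then given cisplatin 20 μM for 24 h. Lysates made in ice-cold RIPA buffer and protein measured by BCA. Run on 10% SDS-PAGE, transferred to nitrocellulose, primary antibodies 18 h at 4°C, IRDye 800 secondary 1.5 h at room temperature.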

HK-2 [2] = assay: Antiinflammatory activity in human HK2 cells assessed as suppression of cisplatin-induced MCP-1 […] level at 4 uM by ELISA; assay type: functional, cell-based
Summary of the method: (§1)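 HK2 cells starved overnight in DMEM/F12 with 0.5% FBS, pretreated with compound 6 h, then cisplatin 20 μM added. After 24 h, cytokine protein in the culture medium was measured with human TNF-α, IL-6 or MCP-1 ELISA kits per manufacturer's instructions. Three to four independent experiments.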

HK-2 [3] = assay: Antiinflammatory activity in human HK2 cells assessed as suppression of cisplatin-induced TNF-alpha mRNA level at 4 uM by SYBR-green based RT-PCR analysis; assay type: functional, cell-based
Summary of the method: (§2)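 Overnight starvation of HK2 cells in DMEM/F12 with 0.5% FBS, then 6 h compound pretreatment before cisplatin 20 μM. Cells harvested after 24 h. Total RNA extracted with an RNeasy kit, and MCP-1, TNF-α or IL-6 mRNA quantified by real-time PCR. Three to four independent experiments.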

HK-2 [4] = assay: Antiinflammatory activity in human HK2 cells assessed as suppression of cisplatin-induced TNF-alpha […] level at 4 uM by ELISA; assay type: functional, cell-based; summary of the method: as §1
HK-2 [5] = assay: Antiinflammatory activity in human HK2 cells assessed as suppression of cisplatin-induced IL-6 […] level at 4 uM by ELISA; assay type: functional, cell-based; summary of the method: as §1
HK-2 [6] = assay: Antiinflammatory activity in human HK2 cells assessed as suppression of cisplatin-induced MCP-1 mRNA level at 4 uM by SYBR-green based RT-PCR analysis; assay type: functional, cell-based; summary of the method: as §2
HK-2 [7] = assay: Cytotoxicity against human HK2 cells assessed as reduction in cell viability after 24 hrs by MTT assay; assay type: cell-based; settings: hk-2, 24 h
Summary of the method: (§3)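 MTT cytotoxicity read-out on HK2 cells. Medium was changed, MTT in PBS added to a final 0.5 mg/mL, and plates incubated 4 h at 37°C. Medium was then removed, formazan dissolved in DMSO, and absorbance read at 492 nm.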

HK-2 [8] = assay: Antiinflammatory activity in human HK2 cells assessed as suppression of cisplatin-induced IL-6 mRNA level at 4 uM by SYBR-green based RT-PCR analysis; assay type: functional, cell-based; summary of the method: as §2
HK-2 [9] = assay: Protection against cisplatin-induced cell death in human HK2 cells assessed as increase in survival rate at 4 uM preincubated for 6 hrs followed by cisplatin addition measured after 24 hrs by MTT assay relative to control; assay type: functional; settings: read-out: Survival
Summary of the method: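 HK2 cells starved overnight in DMEM/F12 with 0.5% FBS, pretreated with compound for 6 h, then exposed to cisplatin (20 μM) for 24 h. Compounds from 5 mM DMSO stocks. Viability by MTT: 0.5 mg/mL final, 4 h at 37°C, formazan dissolved in DMSO, absorbance at 492 nm. Three to four independent experiments.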

HK-2 [10] = assay: Cytotoxicity against human HK2 cells assessed as reduction in cell viability at 1 to 256 uM after 24 hrs by MTT assay; assay type: cell-based; settings: hk-2, 24 h; summary of the method: as §3
HK-2 [11] = assay: Protection against cisplatin-induced cell death in human HK2 cells assessed as increase in survival rate preincubated for 6 hrs followed by cisplatin addition measured after 24 hrs by MTT assay; assay type: functional, cell-based

SMILES | inhibition [1] | Activity (HK-2 [2]) | Activity (HK-2 [3]) | Activity (HK-2 [4]) | Activity (HK-2 [5]) | Activity (HK-2 [6]) | Activity (HK-2 [7]) | Activity (HK-2 [8]) | viability at 4 µM (HK-2 [9]) [%] | Activity (HK-2 [10]) | Activity (HK-2 [11])
COc1ccc(C2(CNC(=O)[C@](C)(Cc3c[nH]c4ccccc34)NC(=O)Nc3ccc([N+](=O)[O-])cc3)CCCCC2)nc1 | Active | Active | Active | Active | Active | Active | Toxic | Active |  |  | 
Cc1ccc(CC(=O)N[C@@H](Cc2ccccc2)C(=O)NCCn2ccnc2)cc1 | Active | Active | Active | Active | Active | Active |  | Active | > 40 | Non-Toxic | Dose-dependent effect
O=C(Cc1ccc(F)cc1)N[C@@H](Cc1ccc(O)cc1)C(=O)NCCN1CCOCC1 |  |  | Active |  |  | Active |  | Active | > 30 | Non-Toxic | Dose-dependent effect
